Reference: ChEMBL document CHEMBL1131342, “Design, synthesis, and antiviral activity of alpha-nucleosides: D- and L-isomers of lyxofuranosyl- and (5-deoxylyxofuranosyl)benzimidazoles” (J Med Chem, 1998)
pIC50: −log10 of the molar value.

Key:
[1] = test system: Human betaherpesvirus 5; experiment: Antiviral activity assayed by ability to inhibit Towne strain of HCMV virus; type: functional, organism-based
Procedure, shortened: (§1)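 HFF monolayers in 24-well dishes infected with about 100 pfu HCMV/cm² (Towne or AD169). After adsorption, compound in growth medium at four to eight concentrations, duplicate wells, 7 days at 37 °C. Crystal violet stain, microscopic plaques counted, percent reduction vs no drug. IC50 from regression on log concentration; ganciclovir control.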

[2] = species on record: Homo sapiens; experiment: Compound was evaluated for the cytotoxicity scored on HFF cells at time of HCMV plaque enumeration.; type: functional
Procedure, shortened: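 Stationary HFF cells not affected by virus, inspected microscopically for visual cytotoxicity at the time of HCMV plaque counting (7 days, 37 °C). Duplicate experiments.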

[3] = test system: KB; experiment: Compound was evaluated for the cytotoxicity by the inhibition of KB cell growth.; type: functional, cell-based; conditions: Homo sapiens
Procedure, shortened: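 KB cells plated at 3000–5000 cells/well and incubated overnight. Compound added in quadruplicate at six to eight concentrations, 48 h at 37 °C under CO₂, spanning two population doublings. Ethanol fixation, 0.1% crystal violet stain, dye eluted with acidified ethanol, absorbance at 570 nm. IC50 by regression on log concentration; 2-acetylpyridine thiosemicarbazone control.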

[4] = test system: Human betaherpesvirus 5; experiment: Compound was evaluated for its antiviral activity against HCMV virus using Yield reduction assay.
[5] = test system: Human alphaherpesvirus 1; experiment: Antiviral activity evaluated by their ability to inhibit the KOS strain of herpes simplex virus type-1 (HSV-1).ELISA was used
[6] = test system: Human betaherpesvirus 5; experiment: Compound was evaluated for the Antiviral activity against the AD169 strain of HCMV virus.; type: functional, organism-based; procedure, shortened: as §1
[7] = test system: Human betaherpesvirus 5; experiment: Compound was evaluated for its antiviral activity by its ability to inhibit Towne strain of HCMV virus.The plaque assay was used; type: functional, organism-based; procedure, shortened: as §1
[8] = test system: Human alphaherpesvirus 1; experiment: Antiviral activity against KOS strain of herpes simplex virus type-1 (HSV-1).ELISA was used
[9] = test system: Human betaherpesvirus 5; experiment: Compound was evaluated for antiviral activity against HCMV virus using yield reduction assay.; type: functional
Procedure, shortened: (§2)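 HFF cells in 96-well plates inoculated with HCMV at moi 0.5–1 pfu/cell. Compound in duplicate at 100 to 0.14 μM (1:3 serial dilutions), 7 days at 37 °C, then one freeze–thaw. Progeny titred by serial 1:3 dilution onto fresh HFF monolayers with plaque counting. IC90 from linear regression vs log concentration; ganciclovir control.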

[10] = test system: Human alphaherpesvirus 1; experiment: Antiviral activity evaluated by its ability to inhibit the KOS strain of herpes simplex virus type-1 (HSV-1).ELISA was used
[11] = test system: Human betaherpesvirus 5; experiment: Compounds was evaluated for the Antiviral activity against the AD169 strain of HCMV virus.; type: functional, organism-based; procedure, shortened: as §1
[12] = test system: Human betaherpesvirus 5; experiment: Compound was evaluated for the Yield reduction assays on HCMV virus,; type: functional; procedure, shortened: as §2

Structure (SMILES) | pIC50 ([1]; Human betaherpesvirus 5) | pIC50 [2] | pIC50 [3] | IC90 [4] [µM] | pIC50 [5] | also measured
CSc1nc2cc(Cl)c(Cl)cc2n1[C@@H]1O[C@H](CO)[C@@H](O)[C@H]1O | < 4.00 | < 4.00 | < 4.00 | > 100 | < 4.00 | 
C[C@@H]1O[C@@H](n2c(Cl)nc3cc(Cl)c(Cl)cc32)[C@H](O)[C@@H]1O | 6.70 | 4.49 | 4.22 | 0.2 | 4.70 | 
CCCNc1nc2cc(Cl)c(Cl)cc2n1[C@@H]1O[C@@H](CO)[C@@H](O)[C@H]1O | < 4.00 | < 4.00 | < 4.00 | 19 | < 4.00 | pIC50 ([6]; Human betaherpesvirus 5): 4.96
CNc1nc2cc(Cl)c(Cl)cc2n1[C@@H]1O[C@H](CO)[C@@H](O)[C@H]1O | < 4.00 | < 4.00 | < 4.00 | > 100 | < 4.00 | 
CSc1nc2cc(Cl)c(Cl)cc2n1[C@@H]1O[C@@H](CO)[C@@H](O)[C@H]1O | < 4.00 | < 4.00 | < 4.00 |  | < 4.00 | 
OC[C@H]1O[C@H](n2c(Br)nc3cc(Cl)c(Cl)cc32)[C@@H](O)[C@H]1O (stereo in doubt; 4a) |  |  |  | 0.8 |  | pIC50 [7]: 5.55; pIC50 [6]: 6.10; pIC50 [8]: < 4.00
CCCNc1nc2cc(Cl)c(Cl)cc2n1[C@@H]1O[C@H](CO)[C@@H](O)[C@H]1O | 4.22 | < 4.00 | < 4.00 | 17 | < 4.00 | pIC50 ([6]; Human betaherpesvirus 5): 4.49
CCCNc1nc2cc(Cl)c(Cl)cc2n1[C@@H]1O[C@H](C)[C@@H](O)[C@H]1O | 5.00 | < 4.00 |  | 2 |  | 
C[C@H]1O[C@@H](n2c(Cl)nc3cc(Cl)c(Cl)cc32)[C@H](O)[C@@H]1O | 4.49 | 4.35 | 4.12 | 8 | 4.22 | 
OC[C@H]1O[C@@H](n2c(S)nc3cc(Cl)c(Cl)cc32)[C@H](O)[C@@H]1O | < 4.00 | < 4.00 | < 4.00 | > 100 | < 4.00 | 
C[C@H]1O[C@@H](n2c(Br)nc3cc(Cl)c(Cl)cc32)[C@H](O)[C@@H]1O | 4.49 | 4.00 | < 4.00 | 12 | 4.30 | 
CNc1nc2cc(Cl)c(Cl)cc2n1[C@@H]1O[C@@H](CO)[C@@H](O)[C@H]1O | < 4.00 | < 4.00 | < 4.00 |  | < 4.00 | 
OC[C@@H]1O[C@@H](n2c(S)nc3cc(Cl)c(Cl)cc32)[C@H](O)[C@@H]1O | < 4.00 | < 4.00 | < 4.00 | > 100 | < 4.00 | 
C[C@@H]1O[C@@H](n2c(Br)nc3cc(Cl)c(Cl)cc32)[C@H](O)[C@@H]1O | 6.40 | 4.49 | 4.22 | 2 | < 4.00 | 
OC[C@H]1O[C@H](n2c(Br)nc3cc(Cl)c(Cl)cc32)[C@@H](O)[C@H]1O (stereo in doubt; 4b) | 5.22 | < 4.00 | < 4.00 |  |  | pIC50 [6]: 5.38; IC90 [9]: 65 µM; pIC50 [10]: 4.30
OC[C@H]1O[C@@H](n2c(Cl)nc3cc(Cl)c(Cl)cc32)[C@H](O)[C@@H]1O |  | 3.72 | < 4.00 | 3.4 | < 4.00 | pIC50 [1]: 4.74; pIC50 ([6]; Human betaherpesvirus 5): 5.59; pIC50 [11]: 5.74; IC90 [12]: 1.4 µM
CCCNc1nc2cc(Cl)c(Cl)cc2n1[C@@H]1O[C@@H](C)[C@@H](O)[C@H]1O | 4.49 | 4.00 | 4.19 | 2.8 | < 4.00 | 
Nc1nc2c(ncn2COC(CO)CO)c(=O)[nH]1 [GANCICLOVIR] |  | < 4.00 | < 4.00 |  |  | IC90 [12]: 1.6 µM
O=C(O)P(=O)(O)O [FOSCARNET] |  | < 4.00 |  |  |  | 
OC[C@H]1O[C@H](n2c(Cl)nc3cc(Cl)c(Cl)cc32)[C@@H](O)[C@H]1O | 4.74 | < 4.00 | < 4.00 | > 100 | 4.05 | pIC50 ([6]; Human betaherpesvirus 5): 5.05
